From ChEMBL document CHEMBL4689842, “EUbOPEN Chemogenomics Library wave 1” (2021)
“And” between values parts separate entries of the source, which are not always exact repeats. Equal values may be shown once.

Test system: U2OS
Experiment: Multiplex assay against U2OS
Assay type: toxicity, cell-based
Conditions: human, 10 µM, compound concentration 10 uM
How it was run: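 Cells stained live at seeding with Hoechst33342, BioTracker Green Microtubule Cytoskeleton Dye, MitoTracker Red and Annexin V Alexa Fluor 680 were imaged on a CQ1 microscope at 37°C and 5% CO2 after compound addition. Their classification by CellPathfinder machine-learning gating ran from Hoechst high-intensity objects versus normal cells, to healthy, pyknosed or fragmented nuclei among normal cells, to mitotic or apoptotic among pyknosed cells. Tubulin, mitochondrial-mass and membrane-permeability phenotypes are per cents of healthy-nucleus cells.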

With `CCn1c(=O)c(-c2ccc(Cl)cc2Cl)cc2cnc(Nc3ccc(N4CCNCC4)c(F)c3)nc21` as the molecule, how does the “Population Apoptotic (%)” value (12 h, replicate 1) read?
Its value is 97% and 89% and 38%.

And the “Population Normal (%)” value (12 h, replicate 1)?
Its value is 31% and 45% and 92%.

And the “Total Cell Count” value (12 h, replicate 1)?
The value was 204 and 465 and 202.

And the “Population Apoptotic (%)” value (12 h, replicate 2)?
Its value is 100% and 88% and 46%.

What about the “Population Fragmented Nuclei (%)” value (12 h, replicate 2) of the same molecule?
Its value is 44% and 21% and 19%.

And the “Population Membrane Permeable-Phenotype (%)” value (12 h, replicate 2)?
Its value is 71% and 78%.

What about the “Population Normal (%)” value (12 h, replicate 2) of the same molecule?
The value was 50% and 40% and 80%.

What about the “Total Cell Count” value (12 h, replicate 2) of the same molecule?
The value was 206 and 130 and 83.

What about the “Population Apoptotic (%)” value (24 h, replicate 1) of the same molecule?
The value was 87% and 91% and 60%.

And the “Population Fragmented Nuclei (%)” value (24 h, replicate 1)?
Its value is 22% and 8%.

And the “Population Normal (%)” value (24 h, replicate 1)?
Its value is 40% and 34% and 89%.

And the “Population Pyknosed Nuclei (%)” value (24 h, replicate 1)?
The value was 50% and 40% and 25%.

What about the “Total Cell Count” value (24 h, replicate 1) of the same molecule?
Its value is 436 and 206 and 232.

What about the “Population Apoptotic (%)” value (24 h, replicate 2) of the same molecule?
Its value is 100% and 53%.

And the “Population Fragmented Nuclei (%)” value (24 h, replicate 2)?
Its value is 41% and 39%.

What about the “Population Healthy Nuclei (%)” value (24 h, replicate 2) of the same molecule?
The value was 31% and 45% and 50%.

What about the “Population Pyknosed Nuclei (%)” value (24 h, replicate 2) of the same molecule?
Its value is 26% and 15% and 27%.

And the “Population Tubulin-Different-Phenotype (%)” value (24 h, replicate 2)?
The value was 84% and 86% and 29%.

And the “Total Cell Count” value (24 h, replicate 2)?
The value was 225 and 118 and 97.

And the “Population Apoptotic (%)” value (48 h, replicate 1)?
Its value is 90%.

And the “Population Fragmented Nuclei (%)” value (48 h, replicate 1)?
Its value is 48%.

And the “Population Healthy Nuclei (%)” value (48 h, replicate 1)?
The value was 10%.

What about the “Population Hoechst High Intensity Objects (%)” value (48 h, replicate 1) of the same molecule?
The value was 59%.

And the “Population Membrane Permeable-Phenotype (%)” value (48 h, replicate 1)?
Its value is 75%.

And the “Population Mitochondria Different-Phenotype (%)” value (48 h, replicate 1)?
The value was 62%.

And the “Population Mitotic Cells (%)” value (48 h, replicate 1)?
The value was 9%.

And the “Population Normal (%)” value (48 h, replicate 1)?
Its value is 40%.

And the “Population Pyknosed Nuclei (%)” value (48 h, replicate 1)?
Its value is 41%.

What about the “Population Tubulin-Different-Phenotype (%)” value (48 h, replicate 1) of the same molecule?
The value was 75%.

What about the “Total Cell Count” value (48 h, replicate 1) of the same molecule?
The value was 620.

And the “Population Apoptotic (%)” value (48 h, replicate 2)?
Its value is 100%.

What about the “Population Fragmented Nuclei (%)” value (48 h, replicate 2) of the same molecule?
Its value is 43%.

What about the “Population Healthy Nuclei (%)” value (48 h, replicate 2) of the same molecule?
Its value is 26%.

And the “Population Hoechst High Intensity Objects (%)” value (48 h, replicate 2)?
The value was 56%.

And the “Population Membrane Permeable-Phenotype (%)” value (48 h, replicate 2)?
The value was 100%.

And the “Population Mitochondria Different-Phenotype (%)” value (48 h, replicate 2)?
Its value is 91%.

And the “Population Mitotic Cells (%)” value (48 h, replicate 2)?
Its value is 0%.

And the “Population Normal (%)” value (48 h, replicate 2)?
Its value is 43%.

What about the “Population Pyknosed Nuclei (%)” value (48 h, replicate 2) of the same molecule?
The value was 30%.

And the “Population Tubulin-Different-Phenotype (%)” value (48 h, replicate 2)?
Its value is 91%.

And the “Total Cell Count” value (48 h, replicate 2)?
The value was 227.
